# PubChem BioAssay
# Unmarked numbers belong to inactive results. Records with an inconclusive call do not appear. The source made the active and inactive calls.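 The calls were made as follows, unless noted: active = viability increase at or above a cutoff of the median across tested compounds plus 3 SD (cut at about 8.5% in these data, passing the limit was not always enough); inconclusive = some gains above the cutoff, reason not given; inactive = the rest.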
# How the values were obtained:
# [1] = OD615 S. cerevisiae growth inhibition, permissive medium, pilot counter-assay, permissive growth control for S. cerevisiae lifespan shortening project (AID 705;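 active = growth inhibition above 25% in both replicates, a cutoff set 3 SD above the mean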); conditions: OD615, 24 h, at 10 µM, active compounds read high
# Outline: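 assay system = Saccharomyces cerevisiae strain carrying genetically modified DeaD replicative-lifespan system | technique = absorbance (optical density) at 615 nm | buffer or medium = permissive raffinose/galactose medium | timing = cells pre-grown 4 h, then 24 h compound exposure, 30 °C humidified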
# [2] = Restrictive medium S. cerevisiae growth inhibition, OD615, pilot screen of yeast lifespan reduction project, restrictive growth control (AID 706;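 active = growth inhibition above a set limit, 3 SD over mean compound inhibition, in both replicates, cut at about 43% in these data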;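 also: modified DeaD lifespan yeast strain shifted to restrictive glucose medium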); conditions: OD615, 48 h, at 10 µM, active compounds read high
# Outline: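 System: modified S. cerevisiae. Buffer or medium: CSMM-D glucose medium. Incubation: 4 h pre-growth plus 48 h compound exposure, 30 °C. Detection: absorbance (optical density) measured at 615 nm.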
# [3] = viability gain of MRP-1-high H69AR cells under doxorubicin, pilot screen, MRP-1 activator project, CellTiter-Glo, duplicate (AID 807); conditions: H69AR viability with doxorubicin, CellTiter-Glo luminescence; at 10 µM; active compounds read high;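 also: compound pretreatment 18-22 h then 72 h combined with doxorubicin; 0% = doxorubicin alone and 100% = vehicle without doxorubicin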
# [4] = growth suppression of beta-catenin knockout HCT116, pilot screen, human colon tumor cells (AID 823;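 active = cell viability at or below a set limit in both duplicate runs, the limit being the all-compound median minus 4 SD, cut at about 23% in these data, passing the limit was not always enough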;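 also: 0% = wells killed by 20 µM Hyamine and 100% = untreated DMSO cell wells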); conditions: CellTiter-Glo, 60 h, at 10 µM, active compounds read low
# [5] = growth suppression of PTEN-deleted HCT116, pilot screen, cell-based, HCT116 clonal line, CellTiter-Glo (AID 824;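 active = viability at or below 27.92% in each of two runs, the all-compound median minus 4 SD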;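 also: 0% = 20 µM Hyamine control and 100% = vehicle cell control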); conditions: 60 h, at 10 µM, active compounds read low
# [6] = inhibitors of the yeast RAM network, pilot screen, dse1pr::URA3 reporter, 5-FOA selection (AID 869;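 active = inhibition over a set limit, the all-compound mean plus 3 SD, in both replicate runs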;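 also: 0% = DMSO wells with no growth and 100% = 10 µM 1-NA-PP1 with full growth; RAM network block rescues cells from 5-FOA so hits raise OD615 growth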); conditions: S. cerevisiae dse1pr::URA3 5-FOA growth, OD615, 2 d; at 10 µM; active compounds read high; strain carries analog-sensitive mutant Cbk1 kinase
# [7] = RAM signaling pathway blockade in yeast – S. cerevisiae, Pdr1DBD-CYC8 efflux-inhibited sensitized strain, primary screen (AID 1298;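 active = RAM network inhibition above 8.4% in each of two replicates, 3 SD over the compound average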;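 also: 0% = DMSO untreated cells without growth and 100% = 10 µM 1-NA-PP1 full growth; higher means more yeast growth rescued from 5-FOA killing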); conditions: S. cerevisiae cbk1-as DSE1-URA3 strain, 5-FOA growth OD615, 2 d; at 50 µM; active compounds read high
SMILES,growth inhibition [1] [%],growth inhibition [2] [%],viability increase [3] [%],viability [4],viability [5],inhibition [6] [%],RAM network inhibition [7] [%]
Cc1c(N=C/C=C/c2ccccc2)cnn1C,-8.46,-12.3,-5.08,91.7%,90.5%,1.85,3.36
COC(=O)c1ccc(/C=N/n2cnnc2)cc1,-10.3,-20,-1.44,101%,89.3%,0.79,4.48
COCCn1c(SCC(=O)N2CCN(c3ccccc3)CC2)nc2c(c1=O)SC(C)C2 (configuration not stated),10.7,10.7,-3.54,103%,92.9%,1.65,2.75
Cc1ccc(/C=N/n2c(C)nnc2C)cc1,-5.29,-2.88,-1.74,87.4%,99.1%,0.135,0.41
Cc1cc(C(=O)Nc2cccnc2)on1,-5.72,-5.71,-1.86,103%,93.4%,0.355,2.08
CC(=O)N1CCN(CCN=CC2=C(O)CC(c3cccs3)CC2=O)CC1 (configuration not stated),-6.7,-2.31,-0.76,93.1%,103%,-0.455,-0.41
Cc1cccc(-n2ncc3c(NC(C)C)ncnc32)c1,5.47,3.18,-0.3,101%,84.3%,0.87,-0.57
CCc1nnc(NC(=O)CSc2nnc(Cc3cccn3C)n2CCOC)s1,-4.61,32.5,-0.66,96.8%,98.3%,0.98,2.84
COc1ccccc1CNC(=O)c1cnc2ccccn2c1=O,-6.47,8.2,-0.15,97.8%,90.5%,0.36,2.45
O=C(NCc1cccs1)c1ccccc1F,-9.19,-7.24,-0.25,94.2%,88.9%,0.385,1.34
CCSC(C)CC1CC(=O)CC(=O)C1 (configuration not stated),-11.7,6.03,0.29,94%,89.9%,1.39,2.13
O=C(NCCN1CCCC1)c1ccc(CS(=O)(=O)c2c(Cl)cccc2Cl)o1,-6.75,-20.8,-0.97,106%,102%,1.5,2.61
COc1ccccc1C1N(c2cc(Cl)ccc2OC)C(=O)C2CCCN21 (configuration not stated),8.71,3.69,-2.83,98.7%,96.3%,0.445,2.33
CC(C)n1c(SCc2ccccc2F)nc2c1c(=O)n(C)c(=O)n2C,-11.3,-1.82,-1.77,82.7%,76.5%,1.15,5.87
CN1CCN(c2cc3c(c4c2[nH]c2ccccc24)C(=O)CC(C)(C)C3)CC1,-15.3,4.61,-8.46,1.73% (active),1.58% (active),0.76,0.78
NC(=O)C1(N2CCCCC2)CCN(C(=O)CCCn2c(=O)[nH]c3ccsc3c2=O)CC1,-6.16,2.1,-1.61,93.5%,91.6%,1.89,0.48
O=C(Nc1nc2ccccc2s1)c1ccc(Cl)s1,-14.7,-29.6,-3.11,88.3%,77%,2.79,1.32
CCOC(=O)Cn1c(=O)oc2cc(S(=O)(=O)NCc3ccccn3)ccc21,-14,-21.4,-1.25,105%,95.1%,1.79,3.14

SMILES,growth inhibition [1] [%],growth inhibition [2] [%],viability increase [3] [%],viability [4],viability [5],inhibition [6] [%],RAM network inhibition [7] [%]
COc1ccc(C2(C(=O)NCCCN(C)C)CCOCC2)cc1,-19.3,-23.9,-0.22,98.3%,100%,1.26,1.69
COc1ccccc1N1CCN(C(CNC(=O)C2CCCCC2)c2cccnc2)CC1 (configuration not stated),-3.31,-3.02,1.93,90.1%,94.4%,0.775,3.85
CCOC(=O)CSC(CC)C(=O)Nc1nnc(C(C)C)s1 (configuration not stated),5.7,9.58,-1.46,94.6%,94.7%,1,9.23
Cn1c(=O)oc2cc(S(=O)(=O)N3CCCC(C(=O)NCc4cccs4)C3)ccc21 (configuration not stated),2.14,2.64,-1.73,100%,93.4%,2.51,6.45
CCOC(=O)N1CCC(NC(=O)c2cc3c(-c4ccccc4F)nn(C)c3s2)CC1,-7.38,-13.5,-3.97,75.6%,84.2%,1.74,0.42
NC(=O)CSc1ncnc2c1oc1ccccc12,-17.7,-9.65,-2.08,99.5%,91.6%,0.41,0.74
CCOc1ccc(NC(=O)CSc2nc3c(c(=O)n2-c2ccccc2OC)SCC3)cc1,-4.54,-3.66,-2.57,94.3%,82.5%,0.805,1.18
C=CCn1c(SCC(=O)N2CCN(c3ccc(F)cc3)CC2)nnc1-c1ccco1,3.6,1.48,-2.41,60.7%,73.1%,1.71,11.3
CC(Cc1c[nH]c2ccccc12)NC(=O)C1CCCNC1=O (configuration not stated),-5.75,8.45,-0.46,99.4%,103%,1.27,0.66
Cc1cc(=S)n(-c2ccccc2)n1C,1.78,7.75,-0.34,102%,95.4%,1.21,0.45
O=C(CC1Oc2ccccc2NC1=O)NCCc1ccccc1 (configuration not stated),-0.525,0.925,0.98,107%,105%,2.94,9.58
Nc1nc(SCC(=O)N2CCCc3ccccc32)n(-c2ccccc2)n1,-4.37,0.05,-4.68,108%,99.3%,2.67,6.67
Cn1c(C(=O)N2CCN(c3ccc(Cl)cc3)CC2)cc2c(=O)n(C)c3ccccc3c21,-9.61,2.92,-0.43,93%,90.6%,2.57,2.59
COc1c(Cl)cc(-c2noc(C)c2C(=O)NC(C)C)cc1Cl,-17.1,-15.9,0.34,98.1%,96.4%,1.33,2.37
Cc1nnc(SCCn2c(N3CCCC(C)C3)nc3c2c(=O)n(C)c(=O)n3C)s1 (configuration not stated),-11.4,-13.6,-3.23,94.2%,97.2%,2.31,1.84
CC(=N)C1=C(O)CC(C)(C)CC1=O,-7.31,-1.06,0.77,94.9%,105%,1.49,2.39
CC(=O)Oc1ccc(C(=O)Nc2nnc(C)s2)cc1,-10.4,-4.59,-2.2,100%,104%,2.9,-0.78
CCOC(=O)c1c(C)oc2ccc(OC(=O)N3CCOCC3)cc12,-16.1,0.815,-1.36,93.8%,89.6%,0.115,0.98
